# In the library only some 3.4% were active in any assay of this set; here they are far more common.
# ROMK mod – human ROMK K+ channel modulation, primary screen; P48048; Tet-inducible ROMK, thallium flux fluorescence; actives lie on both sides; B-score at 10 µM; actives 2% (n = 130,000);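 active = signal ratio slope over the read window, or its plate-corrected B-score, at least 3 SD from the plate mean, either direction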;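 also: B-score of the F/F0 ratio slope over 7 to 12 s after thallium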
# DTT redox prof – compounds producing H2O2 with reducing agent – biochemical, NIH compound library profiling, artefact control for MLSCN library redox annotation, primary screen; DTT-dependent redox cycling H2O2, phenol red/HRP absorbance; 100% = 100 µM peroxide control, 0% = buffer; activation, % at 10 µM; actives 0.03% (n = 200,000); AID 878;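 active = activation of at least 50% relative to the plate's high and low controls in the primary single-dose screen; inactive = activation below 50%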;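 also: compound incubated with DTT at 0.8 mM final as the reducing agent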
# Cl transport mod – modulators of human KCC2 chloride dependent transport | Q9H2X9 | KCC2 cells, thallium flux FluoZin-2 fluorescence | B-score of Tl+ flux slope (higher = more flux/activation; lower = inhibition) at 10 µM | actives 2.2% (n = 190,000) | AID 1456;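 active = thallium flux slope and its plate-corrected score both differing from the plate sample mean at a set confidence after two filtering rounds, in either direction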;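 also: slope of fluorescence scaled to starting intensity during 10 to 20 s after thallium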
# Mdm2 ligase inh – blocks human Mdm2 ubiquitin ligase activity | Q00987 | cell-based MDM2 ubiquitination luciferase reporter, 2 h; 0 = plate control, 100 = twice control, blank-subtracted | signal enhancement, % at 5 µM | actives 0.11% (n = 210,000) | AID 1230;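 active = signal enhancement of 30% or more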;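 also: luminescence tracks abundance of the self-degrading MDM2-luciferase fusion protein; higher signal means inhibition of MDM2 E3 ligase activity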
# Target sequence (Q00987 whole entry, looked up, the tested form may be a part): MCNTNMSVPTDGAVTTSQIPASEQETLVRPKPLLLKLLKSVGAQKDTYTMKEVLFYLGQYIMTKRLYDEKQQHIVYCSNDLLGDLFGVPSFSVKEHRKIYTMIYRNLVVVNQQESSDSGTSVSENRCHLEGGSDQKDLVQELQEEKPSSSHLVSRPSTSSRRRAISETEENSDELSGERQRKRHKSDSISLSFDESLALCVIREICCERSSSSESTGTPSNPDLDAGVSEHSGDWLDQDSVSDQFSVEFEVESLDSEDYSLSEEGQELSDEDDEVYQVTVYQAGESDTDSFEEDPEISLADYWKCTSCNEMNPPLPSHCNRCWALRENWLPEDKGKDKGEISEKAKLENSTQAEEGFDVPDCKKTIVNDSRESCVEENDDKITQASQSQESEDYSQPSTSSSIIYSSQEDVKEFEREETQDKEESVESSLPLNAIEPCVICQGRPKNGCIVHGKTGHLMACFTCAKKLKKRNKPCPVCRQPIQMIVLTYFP
#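 Buffer or medium: Cells held in DMEM | Assay system: Stable mammalian line carrying autodegrading MDM2–luciferase fusion reporter | Quantity: 2000 cells/well | Times: 4 h settle plus 2 h compound, 37 °C | Doses: One concentration, 5 µM, with 0.2% DMSO | Technique: Luminescence with SteadyLite reagent, 15 min at room temperature | Benchmarks: Plate controls and plate blanks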
# PKD1 kinase inh – blocks activity of human protein kinase D1. Q15139. PKD1 kinase fluorescence polarization assay. inhibition, % (no concentration beside the values). actives 0.056% (n = 200,000); in the data active = inhibition above about 50%
# p97 ATPase inh – human p97 ATPase inhibition | recombinant p97 ATPase, Kinase-Glo ATP luminescence, 3 h | AID 1481 | inhibition, % at 8 µM | actives 0.42% (n = 220,000) | P55072; in the data active = inhibition above about 15%
# ROMK hit retest – retested hit modulating human ROMK potassium channel | shares compounds with ROMK mod | ROMK thallium flux, fluorescence ratio; stronger effect = lower value | normalized thallium flux (F/F0 slope) at 10 µM | actives 54% (n = 3,000) | AID 1917;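 active = Flux at 10 µM at least 3 SD below or above vehicle control mean in one or both replicates; inconclusive = no clear call, values can overlap the other calls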
# Hits are given with their value; i = inactive; ? = inconclusive; nt = no result given.
SMILES,ROMK mod,DTT redox prof,Cl transport mod,Mdm2 ligase inh,PKD1 kinase inh,p97 ATPase inh,ROMK hit retest
O=C(C1CCN(CC2CC=CCC2)CC1)N(CCc1ccccc1)Cc1ccccc1 (stereo not given),-2.8,i,nt,i,i,i,0.064
CCC(C)C1NC(=S)N(Cc2ccccc2)C1=O (stereo not given),nt,i,i,i,i,i,nt
COC(=O)c1ccc(-c2sc3nc(N4CCOCC4)c4c(c3c2N)CCCC4)o1,-4.29,i,i,i,i,i,0.0582
CCn1c(CCn2ccnc2C)n[nH]c1=S,nt,i,nt,i,i,i,nt
O=S(=O)(NCc1ccco1)c1cccc2cccnc12,1.3,i,i,i,i,i,i
O=C(O)c1cccc(CSc2nc(-c3ccc(Cl)cc3)cc(C(F)(F)F)n2)c1,i,i,nt,i,i,i,nt
Oc1c(Br)cc(Br)cc1C=Nc1ccc2c(c1)OCO2,3.4,i,i,i,i,i,0.11
CCN1C(=O)S/C(=C/c2c(OCc3ccc(C(=O)O)cc3)ccc3ccccc23)C1=O,3.9,i,i,i,i,i,i
CCOC(=O)Cn1cc(/C=C/[N+](=O)[O-])c2ccccc21,-3.45,i,i,i,i,i,0.0355
CC(=O)Nc1ccccc1C(=O)C(=O)Nc1cccc(C(=O)NCc2ccc(C)cc2)c1,i,i,i,nt,i,i,nt
CC(=O)NC12CC3CC(C1)CC(C(=O)OCC(=O)Nc1ncc(Cl)cc1Cl)(C3)C2,-4.02,i,i,i,i,i,i
Cc1cc(C(=O)NC(=S)Nc2ccccc2N2CCCC2)ccc1[N+](=O)[O-],nt,i,i,i,i,i,nt
O=C1CS/C(=N/N=C/c2c[nH]c3ccccc23)N1,i,nt,i,i,nt,i,nt
CCOC(=O)Cn1c(=N)n(Cc2ccccc2)c2ccccc21,nt,i,i,i,i,i,nt
O=C(C(c1ccccc1)c1ccccc1)N1CCN(Cc2ccc(Br)cc2)CC1,i,i,nt,i,i,i,nt
CC(C)c1ccc(CCNC(=O)c2ccc([N+](=O)[O-])cc2)cc1,nt,i,i,i,i,i,nt
Cc1nc(N)sc1C(=O)Nc1ccccc1,nt,i,i,i,i,i,nt
O=C(COc1ccccc1[N+](=O)[O-])N(Cc1ccccc1)c1ccccn1,i,i,i,i,i,i,nt
COc1ccc(/C=C2/C(=O)OCc3cc(OC)c(OC)cc32)cc1,2.6,i,i,i,i,i,i
CCOC(=O)C(NC(=O)CC)(Nc1sc(C)c(CC)c1C#N)C(F)(F)F (stereo not given),i,i,i,i,i,i,nt
O=C(c1ccccc1)c1c2c(cc3sc4ccccc4[n+]13)-c1cccc3cccc-2c13,nt,i,i,i,i,i,0.045
CCSC1(SCC)N=C(N)C2(C#N)C(c3ccc(F)cc3)C12C#N (stereo not given),nt,i,i,i,i,i,?
CCCCC(CC)CNC(=O)CCS(=O)(=O)c1cccc2nonc12 (stereo not given),nt,i,i,i,i,i,?
CSc1ccc(/C=C(\NC(=O)c2ccccc2)C(=O)NN)cc1,nt,nt,i,i,nt,i,i
CCN(CC)CCNc1nc(-c2ccco2)c2c(c1C#N)CC(C)(C)OC2,i,i,i,i,i,i,nt
SMILES,ROMK mod,DTT redox prof,Cl transport mod,Mdm2 ligase inh,PKD1 kinase inh,p97 ATPase inh,ROMK hit retest
O=C(CSc1nc2ccsc2c(=O)n1Cc1ccccc1)NCC1CCCO1 (stereo not given),i,i,i,i,i,i,nt
COCc1cc(C)nc(SCC(=O)c2ccc(O)c(O)c2)c1C#N,1.72,i,nt,i,i,i,i
CCOC(=O)c1c(NC(=O)CSc2nc3ccccc3o2)sc(C(C)=O)c1C,-3.3,i,nt,i,i,i,0.059
COc1ccc(N/C=C2\C(=O)CCc3c2oc2cc(Cl)c(O)c(Cl)c32)cc1,nt,nt,i,i,nt,i,0.0641
Cc1ccc2c(c1)c1c3n2CCCNC3CCC1 (stereo not given),-2.09,i,i,i,i,i,0.0604
Oc1c(Br)cc(Br)cc1C=NCc1ccc(F)cc1,3.27,i,i,i,i,i,0.122
CCOC(=O)c1sc(NNC(=O)c2ccc(C)cc2)nc1C,nt,nt,i,i,nt,i,nt
CCCCN(C)S(=O)(=O)c1ccc(C(=O)Nc2nnc(-c3ccco3)o2)cc1,3.2,i,i,i,i,i,i
CCOc1ccccc1CN1C(=O)c2ccccc2C1C(=O)NCC1CCCO1 (stereo not given),i,i,i,i,i,i,nt
CCSc1nnc(NC(=O)c2cccc(S(=O)(=O)N(C)c3ccc(C)cc3)c2)s1,nt,i,i,i,i,i,nt
O=C(COc1ccc(Cl)cc1Cl)N1CCCC1,i,i,i,i,i,i,nt
CCOC(=O)C1CCN(C(=O)COc2ccc(N(C)S(=O)(=O)c3cccs3)cc2)CC1,i,i,nt,i,i,i,nt
CC(NC(=O)CCc1ccccc1)c1cc2c(cc1Cl)OCCO2 (stereo not given),i,i,i,i,i,i,nt
CCN(CC)C(=O)/C(=C\c1ccncc1)NC(=O)c1ccccc1,i,i,i,i,i,i,nt
O=C(Nc1ccc2ccccc2c1)N1CCN(c2ncccc2C(F)(F)F)CC1,-3.9,i,i,i,i,i,0.062
Cc1ccccc1NS(=O)(=O)c1cc(S(C)(=O)=O)ccc1Cl,i,i,nt,i,i,i,i
O=C(NNC1=C(C(=O)C(F)(F)F)CCC1)c1cccnc1,i,i,i,i,i,i,nt
c1ccc(-n2ncc3c2ncn2nc(-c4ccco4)nc32)cc1,nt,i,nt,i,i,i,nt
O=C(O)CSCC(=O)Nc1ccc(-c2nc3ccccc3s2)cc1,nt,nt,i,i,nt,i,nt
CSc1cccc(NC(=O)C2CCCN2S(=O)(=O)c2ccc(Br)s2)c1 (stereo not given),-3.1,i,i,i,i,i,0.061
CC(C)C(c1nnnn1Cc1ccc(F)cc1)N1CCN(C2CCCCC2)CC1 (stereo not given),-5,i,nt,i,i,i,0.061
COc1ccc(C(=O)CSc2[nH]c(=O)cc(C(F)(F)F)c2C#N)cc1,nt,nt,nt,i,nt,i,0.068
Cc1cccc(N2C(=O)/C(=C\c3ccc(C(=O)O)cc3)c3ccccc3C2=O)c1,-6.4,i,i,i,i,i,0.046
CCCC1(C(=O)OCC)NC(c2ccc(O)cc2)C2C(=O)N(c3ccc4c(c3)OCCO4)C(=O)C21 (stereo not given),1.2,i,i,i,i,i,i
O=C1CN(C(=O)c2cc3ccccc3oc2=O)C(c2ccc(F)cc2)c2cc(F)ccc2N1 (stereo not given),4,i,i,nt,i,i,i

# Screening data (PubChem BioAssay)
